The test system of one data set is A549. The experiment in a line: Antiproliferative activity against human A549 cells assessed as reduction in cell viability after 72 hrs by MTS assay. To be noted: A549, 72 h. Format: functional, cell-based. In a few lines: (§1)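 Cells plated at 2000/well, cultured overnight, then exposed to a range of compound concentrations for 72 h. MTS reagent added for 1–4 h at 37 °C and absorbance read at 490 nm. Cultured in RPMI 1640 or DMEM with 10% heat-inactivated FBS under 5% CO2. Data are the mean of three determinations.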
On the technique in general: Formazan colour is commonly taken as a measure of viable cells.

The test system of the next data set is HT-29. The experiment in a line: Antiproliferative activity against human HT-29 cells assessed as reduction in cell viability after 72 hrs by MTS assay. Format: functional, cell-based. To be noted: HT-29, 72 h. In a few lines: as §1
Another data set concerns COLO 205. The experiment in a line: Antiproliferative activity against human COLO205 cells assessed as reduction in cell viability after 72 hrs by MTS assay. In kind it is functional, cell-based. To be noted: COLO 205, 72 h. In a few lines:
as §1

The next data set has as its system SW-620. The experiment in a line: Antiproliferative activity against human SW620 cells assessed as reduction in cell viability after 72 hrs by MTS assay. In kind it is functional, cell-based. The note with it: SW-620, 72 h. In a few lines: as §1
Another data set concerns MOLT-4. The experiment in a line: Antiproliferative activity against human MOLT4 cells assessed as reduction in cell viability after 72 hrs by MTS assay. The note with it: MOLT-4, 72 h. In kind it is functional, cell-based. In a few lines:
as §1

Data set [1] can be described thus: Cytotoxicity against human bronchial epithelial cells assessed as reduction in cell viability after 72 hrs by MTS assay. Format: cell-based. In a few lines:
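Cells plated at 2000 per well, cultured overnight, then exposed to a range of compound concentrations for 72 h. MTS reagent added, 1–4 h at 37 °C, absorbance read at 490 nm. Mean of three determinations.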

Data set [2] relates to NCI-H1975. In words: Induction of apoptosis in human NCI-H1975 cells assessed as bax protein expression after 24 hrs by immunoblotting analysis. Format: functional, cell-based. A general note: Immunoblotting shows a protein as a band on a membrane.
Data set [3] has as its system NCI-H1975. In words: Cell cycle arrest in human NCI-H1975 cells assessed as increase in cell population at sub-G1 phase after 24 hrs by propidium iodide-staining based flow cytometry. In kind it is functional. In a few lines: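 Cells treated for 24 h, then trypsinized and fixed overnight in ice-cold 70% ethanol. Stained for 30 min with propidium iodide (10 µg/mL) plus RNase (20 µg/mL), and DNA content measured by flow cytometry. Mean ± SD.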
(In general: Flow cytometry measures light scatter and fluorescence of single cells or particles in a stream.)

The test system of data set [4] is NCI-H1975. The experiment in a line: Induction of mitotic arrest in human NCI-H1975 cells assessed as cyclin A at 40 to 80 nM after 24 hrs by immunoblotting analysis. In kind it is functional, cell-based.
The test system of another data set is CL1-0. In words: Induction of cell cycle arrest in human CL1-0 cells assessed as accumulation at mitotic phase after 24 hrs by high content imaging analysis. In kind it is functional, cell-based. In a few lines:
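Cells exposed for 24 h, stained for phospho-histone H3 (S10), and imaged by high-content imaging. Mitotic index taken as the fraction of p-HH3-positive cells. Mean ± SD.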

Data set [5] has as its target T1, Tubulin (Homo sapiens) (UniProt P68371+Q9H4B7+P0DPH7+P68366+Q13509+Q71U36+P04350+Q3ZCM7+P07437+P68363+Q9BQE3+Q6PEY2+Q13885+Q9BVA1+Q9BUF5). The experiment in a line: Binding affinity to tubulin (unknown origin) assessed as increase complex formation with compound by SPR analysis. Format: protein-complex assay. In a few lines: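 Biotin-tubulin (50 µg/mL) captured on a streptavidin chip to about 3,000 RU, with remaining sites blocked by biocytin and a free flow cell as reference. Compound injected at different concentrations in HBS-EP+ (pH 7.4) at 25 °C. KD obtained from steady-state fitting.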

The target of data set [6] is T1, Tubulin (Homo sapiens). The experiment in a line: Binding affinity to tubulin (unknown origin) assessed as increase in Beta-col fragment production at 100 uM after 30 mins by coomassie brilliant blue staining based trypsin proteolysis assay. Format: protein-complex assay. In a few lines: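 Tubulin (1 mg/mL) preincubated with 100 µM compound for 30 min at 30 °C in 0.1 M MES, 1 mM MgCl2, 1 mM EGTA, pH 6.9. Trypsin added at 25 µg/mL (1:40 w/w) for 10 min on ice. Fragments resolved on 15% SDS-PAGE, stained with Coomassie and quantified by densitometry.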

The target of data set [7] is T1, Tubulin (Homo sapiens). In words: Inhibition of microtubule polymerization in human NCI-H1975 cells at 25 nM after 6 hr followed by DAPI staining based confocal microscopic analysis. In kind it is cell-based. In a few lines: (§2)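 Cells exposed for 6 h, fixed in 3.7% paraformaldehyde, permeabilized with 0.1% Triton X-100. Stained with anti-α-tubulin (1:1000) overnight at 4 °C, FITC secondary 1 h at 37 °C, nuclei counterstained with DAPI. Imaged by confocal laser scanning microscopy.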

The subject of data set [8] is NCI-H1975. In words: Antitumour activity against human NCI-H1975 cells xenografted in Balb/c mouse assessed as tumour size at 4 mg/kg, ip administered three times per week and measured on day 21 (reference value: 2153 +/- 126.3 mm3). Format: functional. In a few lines:
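H1975 tumours grown in the right flank of 6-week-old BALB/c nude mice. DMSO vehicle or 4 or 8 mg/kg compound in DMSO given ip three times weekly. Tumour volume calculated as 0.5W²L before each dose and compared on day 21.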

Data set [9] is described as follows: Toxicity in Balb/c mouse xenografted with human NCI-H1975 cells assessed as effect on body mass at 4 to 8 mg/kg, ip administered 3 times per week for 21 days. The note with it: in vivo, 504 h. In kind it is organism-based. In a few lines: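 H1975 tumors grown in right flank of 6-week-old BALB/c nude mice; after establishment, 4 or 8 mg/kg compound dissolved in DMSO, or DMSO alone, given intraperitoneally three times a week. Body mass taken before each dose.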

The test system of another data set is MDA-MB-231. In words: Antitumour activity against human MDA-MB-231 cells xenografted in Balb/c mouse assessed as […] at 8 mg/kg, ip administered three times per week and measured on day 35 (reference value: 218 +/- 20.9 mm3). In kind it is functional. In a few lines: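 MDA-MB-231 tumours established in the right flank of 6-week-old BALB/c nude mice. Compound dissolved in DMSO was given ip three times weekly, with a DMSO vehicle group. Tumour volume calculated as 0.5W²L, measured before each dose and compared on day 35.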

The subject of another data set is Homo sapiens. The experiment in a line: Induction of apoptosis in human KBtax cells xenografted in Balb/c mouse at 8 mg/kg, ip administered 3 times per week and measured after 21 days by TUNEL staining based histological analysis. In kind it is functional, organism-based. In a few lines: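 1×10^7 KBtax cells injected subcutaneously into the right flank of 6-week-old BALB/c nude mice (n = 5 per group). Once tumors established, compound in DMSO given ip three times a week for 21 days. Tumor sections stained with H&E and by TUNEL.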

Data set [10] can be described thus: Toxicity in Balb/c mouse xenografted with human KBtax cells assessed as effect on body mass at 8 mg/kg, ip administered 3 times per week and measured after 21 days. To be noted: in vivo, 504 h. In kind it is organism-based. In a few lines: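 KBtax cells (1×10^7) injected subcutaneously into right flank of 6-week-old BALB/c nude mice; after tumor establishment, compounds dissolved in DMSO given intraperitoneally three times a week for 21 days alongside DMSO vehicle group (n = 5 per group). Body mass recorded before each dose.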

In data set [11] the target is ATP-dependent translocase ABCB1 (Homo sapiens, UniProt P08183). In words: Inhibition of P-gp efflux in human KBtax cells at 30 to 120 nM after 1 hr by flow cytometry. In kind it is cell-based. In a few lines: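 KBtax cells (2.5×10^5 per test) loaded with rhodamine in cold medium on ice for 1 h. Then resuspended in 37 °C medium with compound and held 1 h at 37 °C for efflux. Retained fluorescence measured by flow cytometry; verapamil used as P-gp inhibitor reference.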

Data set [12] has as its target T1, Tubulin (Homo sapiens). The experiment in a line: Inhibition of microtubule polymerization in human KBtax cells at 30 nM after 6 hrs by DAPI staining based scanning confocal microscopic analysis. In kind it is cell-based. In a few lines:
as §2

The source made the active and inactive calls. No cut-off for these calls is given here. Some results are limits rather than exact numbers.

A word on the IC50: it is the concentration at which inhibition is half-maximal.

ATP-dependent translocase ABCB1, sequence (P08183 whole entry): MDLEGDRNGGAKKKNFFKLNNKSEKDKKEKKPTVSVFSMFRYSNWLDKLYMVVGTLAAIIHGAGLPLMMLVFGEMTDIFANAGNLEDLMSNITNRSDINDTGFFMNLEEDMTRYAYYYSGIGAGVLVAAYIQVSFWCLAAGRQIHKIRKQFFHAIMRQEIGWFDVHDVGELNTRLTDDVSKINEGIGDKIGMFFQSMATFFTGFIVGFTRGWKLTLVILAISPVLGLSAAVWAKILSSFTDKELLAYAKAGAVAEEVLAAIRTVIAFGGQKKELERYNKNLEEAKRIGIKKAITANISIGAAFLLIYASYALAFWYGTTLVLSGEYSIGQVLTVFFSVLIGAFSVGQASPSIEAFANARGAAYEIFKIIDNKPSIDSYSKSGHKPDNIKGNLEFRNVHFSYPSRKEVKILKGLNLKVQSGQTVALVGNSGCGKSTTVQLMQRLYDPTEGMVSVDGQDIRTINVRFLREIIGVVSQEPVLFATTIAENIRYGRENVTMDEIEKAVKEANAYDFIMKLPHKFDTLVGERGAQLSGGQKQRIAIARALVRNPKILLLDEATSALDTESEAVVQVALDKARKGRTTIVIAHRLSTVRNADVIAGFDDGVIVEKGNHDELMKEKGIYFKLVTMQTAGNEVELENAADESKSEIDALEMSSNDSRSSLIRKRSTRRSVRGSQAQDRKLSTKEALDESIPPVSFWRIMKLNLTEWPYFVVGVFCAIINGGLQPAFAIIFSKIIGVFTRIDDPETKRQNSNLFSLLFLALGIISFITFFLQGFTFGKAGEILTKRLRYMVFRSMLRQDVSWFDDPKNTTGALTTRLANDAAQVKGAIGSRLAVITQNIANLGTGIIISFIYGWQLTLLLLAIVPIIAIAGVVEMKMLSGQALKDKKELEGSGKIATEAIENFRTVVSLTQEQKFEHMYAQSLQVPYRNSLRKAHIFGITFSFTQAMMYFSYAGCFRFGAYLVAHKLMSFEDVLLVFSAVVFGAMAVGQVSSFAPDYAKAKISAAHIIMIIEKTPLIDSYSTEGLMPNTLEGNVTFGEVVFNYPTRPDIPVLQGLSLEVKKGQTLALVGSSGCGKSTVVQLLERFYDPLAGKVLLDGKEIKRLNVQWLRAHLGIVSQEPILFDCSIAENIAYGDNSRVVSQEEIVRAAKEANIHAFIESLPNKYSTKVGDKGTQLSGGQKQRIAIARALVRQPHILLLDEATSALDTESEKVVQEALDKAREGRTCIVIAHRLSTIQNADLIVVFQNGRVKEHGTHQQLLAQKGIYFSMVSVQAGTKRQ

As to `CCOC(=O)c1ccc2nc(-c3ccccc3)cc(O)c2c1`, the IC50 in the data set with A549 is 0.02 µM; in the data set with HT-29, 0.048 µM; in the data set with COLO 205, 0.057 µM; in the data set with SW-620, 0.035 µM; in the data set on MOLT-4, 0.038 µM; in data set [1], > 10 µM. The Activity result in the data set with NCI-H1975 [2], in the data set on NCI-H1975 [3], in the data set with CL1-0 and at Tubulin (Homo sapiens) [5] was “Dose-dependent effect” each time. Also, the result in the data set on NCI-H1975 [4] was inactive. In addition, the outcome at Tubulin (Homo sapiens) [6] was Active.

For the molecule `CCOC(=O)c1ccc2[nH]c(-c3cccc(F)c3)cc(=O)c2c1`, the inhibition result on Tubulin (Homo sapiens) [7] and at Tubulin (Homo sapiens) [12] was “Active” throughout. In addition, the Activity in the data set on NCI-H1975 [8] is 1333 mm3; in data set [9], “Non-Toxic”; with MDA-MB-231 it was 73.6 mm3; in [10], “Non-Toxic”. Besides, in the data set on Homo sapiens, the result was Active. In addition, the “inhibition (INH)” value in [11] was “Not Active”.
